Assay results reported in ChEMBL document CHEMBL1157775, “Novel hexahydropyrrolo[3,4-c]pyrrole CCR5 antagonists” (Bioorg Med Chem Lett, 2010).

Test system: not listed separately
Test: Permeability from apical to basolateral side of human Caco-2 cells after 21 days
Format: ADME, cell-based
Conditions: read-out: permeability

| Compound | Papp A→B |
| --- | --- |
| Cc1ncnc(C)c1C(=O)N1C[C@H]2CN(CC[C@H](NC(=O)C3CCCC3)c3ccccc3)C[C@H]2C1 | 1.3 ×10⁻⁶ cm/s |
| Cc1cc(=O)[nH]c(C)c1C(=O)N1C[C@H]2CN(CC[C@H](NC(=O)C3CCCC3)c3ccccc3)C[C@H]2C1 | 0.5 ×10⁻⁶ cm/s |
| Cc1cc(C#N)nc(C)c1C(=O)N1C[C@H]2CN(CC[C@H](NC(=O)C3CCCC3)c3ccccc3)C[C@H]2C1 | 3 ×10⁻⁶ cm/s |
| Cc1cccc(C)c1C(=O)N1C[C@H]2CN(CC[C@H](NC(=O)C3CCCC3)c3ccccc3)C[C@H]2C1 | 4 ×10⁻⁶ cm/s |
| Cc1ccnc(C)c1C(=O)N1C[C@H]2CN(CC[C@H](NC(=O)C3CCCC3)c3ccccc3)C[C@H]2C1 | 4 ×10⁻⁶ cm/s |
| Cc1cc[n+]([O-])c(C)c1C(=O)N1C[C@H]2CN(CC[C@H](NC(=O)C3CCCC3)c3ccccc3)C[C@H]2C1 | 0.1 ×10⁻⁶ cm/s |
| COc1cc(C)c(C(=O)N2C[C@H]3CN(CC[C@H](NC(=O)C4CCCC4)c4ccccc4)C[C@H]3C2)c(C)c1 | 33 ×10⁻⁶ cm/s |

Test system: Human immunodeficiency virus 1
Test: Antiviral activity against HIV1 NL4-3 infected in human JC53-BL cells assessed as luciferase activity after 3 days post infection
Format: functional, organism-based
Conditions: Human immunodeficiency virus 1, NL4-3, JC53BL, 72 h
In short: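 Pseudotyped virus in culture supernatant was harvested after 2 days. It was used to infect JC53-BL reporter cells. Luciferase reporter activity was read 3 days post-infection. IC50 in nM is reported as the mean of two experiments.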

| Compound | IC50 |
| --- | --- |
| Cc1cc(=O)[nH]c(C)c1C(=O)N1C[C@H]2CN(CC[C@H](NC(=O)C3CCCC3)c3ccccc3)C[C@H]2C1 | 6 nM |
| Cc1ncnc(C)c1C(=O)N1C[C@H]2CN(CC[C@H](NC(=O)CC3CC(F)(F)C3)c3ccccc3)C[C@H]2C1 | 3 nM |
| CC(=O)N1C[C@H]2CN(CC[C@H](NC(=O)C3CCCC3)c3ccccc3)C[C@H]2C1 | > 1000 nM |
| Cc1cccc(Cl)c1C(=O)N1C[C@H]2CN(CC[C@H](NC(=O)C3CCCC3)c3ccccc3)C[C@H]2C1 | 3 nM |
| Cc1cccc(C)c1C(=O)N1C[C@H]2CN(CC[C@H](NC(=O)C3CCCC3)c3ccccc3)C[C@H]2C1 | 7 nM |
| CC(=O)N[C@@H](CCN1C[C@@H]2CN(C(=O)c3c(C)cccc3C)C[C@@H]2C1)c1ccccc1 | 132 nM |
| Cc1cccc(C)c1C(=O)N1C[C@H]2CN(CC[C@H](NC(=O)C(C)C)c3ccccc3)C[C@H]2C1 | 100 nM |
| Cc1noc(C)c1C(=O)N1C[C@H]2CN(CC[C@H](NC(=O)C3CCCC3)c3ccccc3)C[C@H]2C1 | 545 nM |
| Cc1cc[n+]([O-])c(C)c1C(=O)N1C[C@H]2CN(CC[C@H](NC(=O)C3CCCC3)c3ccccc3)C[C@H]2C1 | 19 nM |
| COc1cc(C)c(C(=O)N2C[C@H]3CN(CC[C@H](NC(=O)C4CCCC4)c4ccccc4)C[C@H]3C2)c(C)c1 | 0.4 nM |

Test system: Caco-2
Test: Efflux ratio of permeability from basolateral to apical over apical to basolateral side in human Caco-2 cells after 21 days
Conditions: caco-2, 504 h

| Compound | Ratio |
| --- | --- |
| Cc1cc(=O)[nH]c(C)c1C(=O)N1C[C@H]2CN(CC[C@H](NC(=O)C3CCCC3)c3ccccc3)C[C@H]2C1 | 5 |
| Cc1cccc(C)c1C(=O)N1C[C@H]2CN(CC[C@H](NC(=O)C3CCCC3)c3ccccc3)C[C@H]2C1 | 5 |
| Cc1cc[n+]([O-])c(C)c1C(=O)N1C[C@H]2CN(CC[C@H](NC(=O)C3CCCC3)c3ccccc3)C[C@H]2C1 | 300 |
| COc1cc(C)c(C(=O)N2C[C@H]3CN(CC[C@H](NC(=O)C4CCCC4)c4ccccc4)C[C@H]3C2)c(C)c1 | 2 |

Test system: not listed separately
Test: Intrinsic clearance in human liver microsomes assessed per mg of protein
Format: ADME, Microsome
Conditions: not given
In short: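 Human liver microsomes. Intrinsic clearance is expressed as µl/min/mg protein.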

| Compound | microsomal CLint |
| --- | --- |
| Cc1ncnc(C)c1C(=O)N1C[C@H]2CN(CC[C@H](NC(=O)C3CCCC3)c3ccccc3)C[C@H]2C1 | 35 µL/min/mg |
| Cc1cc(=O)[nH]c(C)c1C(=O)N1C[C@H]2CN(CC[C@H](NC(=O)C3CCCC3)c3ccccc3)C[C@H]2C1 | 25 µL/min/mg |
| Cc1ncnc(C)c1C(=O)N1C[C@H]2CN(CC[C@H](NC(=O)CC3CC(F)(F)C3)c3ccccc3)C[C@H]2C1 | 60 µL/min/mg |
| Cc1cc(C#N)nc(C)c1C(=O)N1C[C@H]2CN(CC[C@H](NC(=O)C3CCCC3)c3ccccc3)C[C@H]2C1 | 227 µL/min/mg |
| Cc1cccc(Cl)c1C(=O)N1C[C@H]2CN(CC[C@H](NC(=O)C3CCCC3)c3ccccc3)C[C@H]2C1 | 264 µL/min/mg |
| Cc1cccc(C)c1C(=O)N1C[C@H]2CN(CC[C@H](NC(=O)C3CCCC3)c3ccccc3)C[C@H]2C1 | 256 µL/min/mg |
| Cc1ccnc(C)c1C(=O)N1C[C@H]2CN(CC[C@H](NC(=O)C3CCCC3)c3ccccc3)C[C@H]2C1 | 67 µL/min/mg |
| Cc1cc[n+]([O-])c(C)c1C(=O)N1C[C@H]2CN(CC[C@H](NC(=O)C3CCCC3)c3ccccc3)C[C@H]2C1 | 6 µL/min/mg |
| COc1cc(C)c(C(=O)N2C[C@H]3CN(CC[C@H](NC(=O)C4CCCC4)c4ccccc4)C[C@H]3C2)c(C)c1 | 241 µL/min/mg |

Test system: not listed separately
Test: Intrinsic clearance in rat liver microsomes assessed per mg of protein
Format: ADME, Microsome
Conditions: not given
In short: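 Rat liver microsomes. Intrinsic clearance is expressed per mg protein. Values ≥90 µl/min were taken as high clearance.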

| Compound | microsomal CLint |
| --- | --- |
| Cc1ncnc(C)c1C(=O)N1C[C@H]2CN(CC[C@H](NC(=O)C3CCCC3)c3ccccc3)C[C@H]2C1 | 51 µL/min/mg |
| Cc1cc(=O)[nH]c(C)c1C(=O)N1C[C@H]2CN(CC[C@H](NC(=O)C3CCCC3)c3ccccc3)C[C@H]2C1 | 25 µL/min/mg |
| Cc1ncnc(C)c1C(=O)N1C[C@H]2CN(CC[C@H](NC(=O)CC3CC(F)(F)C3)c3ccccc3)C[C@H]2C1 | 61 µL/min/mg |
| Cc1cc(C#N)nc(C)c1C(=O)N1C[C@H]2CN(CC[C@H](NC(=O)C3CCCC3)c3ccccc3)C[C@H]2C1 | 144 µL/min/mg |
| Cc1cccc(C)c1C(=O)N1C[C@H]2CN(CC[C@H](NC(=O)C3CCCC3)c3ccccc3)C[C@H]2C1 | 322 µL/min/mg |
| Cc1ccnc(C)c1C(=O)N1C[C@H]2CN(CC[C@H](NC(=O)C3CCCC3)c3ccccc3)C[C@H]2C1 | 89 µL/min/mg |
| Cc1cc[n+]([O-])c(C)c1C(=O)N1C[C@H]2CN(CC[C@H](NC(=O)C3CCCC3)c3ccccc3)C[C@H]2C1 | 12 µL/min/mg |
| COc1cc(C)c(C(=O)N2C[C@H]3CN(CC[C@H](NC(=O)C4CCCC4)c4ccccc4)C[C@H]3C2)c(C)c1 | 236 µL/min/mg |

Molecular target: C-C chemokine receptor type 5 (Homo sapiens, UniProt P51681)
Sequence (P51681 whole entry): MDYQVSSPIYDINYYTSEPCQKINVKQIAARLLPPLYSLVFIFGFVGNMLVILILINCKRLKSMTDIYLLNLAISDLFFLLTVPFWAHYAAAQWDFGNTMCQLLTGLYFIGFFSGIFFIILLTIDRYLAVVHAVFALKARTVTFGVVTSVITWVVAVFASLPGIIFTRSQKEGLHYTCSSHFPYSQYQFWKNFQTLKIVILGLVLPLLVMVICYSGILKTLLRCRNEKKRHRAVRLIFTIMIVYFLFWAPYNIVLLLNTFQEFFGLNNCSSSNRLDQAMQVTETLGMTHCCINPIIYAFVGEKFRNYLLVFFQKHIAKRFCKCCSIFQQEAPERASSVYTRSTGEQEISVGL
Test: Binding affinity at CCR5 receptor by radiolabeled RANTES binding assay
Conditions: not given

| Compound | IC50 |
| --- | --- |
| Cc1ncnc(C)c1C(=O)N1C[C@H]2CN(CC[C@H](NC(=O)C3CCCC3)c3ccccc3)C[C@H]2C1 | 14 nM |
| Cc1cc(=O)[nH]c(C)c1C(=O)N1C[C@H]2CN(CC[C@H](NC(=O)C3CCCC3)c3ccccc3)C[C@H]2C1 | 30 nM |
| Cc1ncnc(C)c1C(=O)N1C[C@H]2CN(CC[C@H](NC(=O)CC3CC(F)(F)C3)c3ccccc3)C[C@H]2C1 | 20 nM |
| Cc1cc(C#N)nc(C)c1C(=O)N1C[C@H]2CN(CC[C@H](NC(=O)C3CCCC3)c3ccccc3)C[C@H]2C1 | 12 nM |
| CC(=O)N1C[C@H]2CN(CC[C@H](NC(=O)C3CCCC3)c3ccccc3)C[C@H]2C1 | 465 nM |
| Cc1cccc(Cl)c1C(=O)N1C[C@H]2CN(CC[C@H](NC(=O)C3CCCC3)c3ccccc3)C[C@H]2C1 | 9 nM |
| Cc1cccc(C)c1C(=O)N1C[C@H]2CN(CC[C@H](NC(=O)C3CCCC3)c3ccccc3)C[C@H]2C1 | 6 nM |
| CC(=O)N[C@@H](CCN1C[C@@H]2CN(C(=O)c3c(C)cccc3C)C[C@@H]2C1)c1ccccc1 | 15 nM |
| Cc1cccc(C)c1C(=O)N1C[C@H]2CN(CC[C@H](NC(=O)C(C)C)c3ccccc3)C[C@H]2C1 | 11 nM |
| Cc1noc(C)c1C(=O)N1C[C@H]2CN(CC[C@H](NC(=O)C3CCCC3)c3ccccc3)C[C@H]2C1 | 19 nM |
| Cc1ccnc(C)c1C(=O)N1C[C@H]2CN(CC[C@H](NC(=O)C3CCCC3)c3ccccc3)C[C@H]2C1 | 7 nM |
| Cc1cc[n+]([O-])c(C)c1C(=O)N1C[C@H]2CN(CC[C@H](NC(=O)C3CCCC3)c3ccccc3)C[C@H]2C1 | 44 nM |
| COc1cc(C)c(C(=O)N2C[C@H]3CN(CC[C@H](NC(=O)C4CCCC4)c4ccccc4)C[C@H]3C2)c(C)c1 | 26 nM |

Test system: not listed separately
Test: Clearance in rat at 1 mg/kg, iv
Format: ADME, organism-based
Parameters: dose 1 mg/kg, route intravenous
Conditions: in vivo
In short: (§1)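 Rat PK. Single IV dose of 1 mg/kg and oral dose of 10 mg/kg. Oral AUC (ng·h/mL) and %F were derived from the PO arm. Clearance (mL/min/kg) was taken from the IV arm.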

| Compound | clearance |
| --- | --- |
| Cc1ncnc(C)c1C(=O)N1C[C@H]2CN(CC[C@H](NC(=O)C3CCCC3)c3ccccc3)C[C@H]2C1 | 131 mL/min/kg |
| Cc1cccc(C)c1C(=O)N1C[C@H]2CN(CC[C@H](NC(=O)C3CCCC3)c3ccccc3)C[C@H]2C1 | 134 mL/min/kg |
| Cc1ccnc(C)c1C(=O)N1C[C@H]2CN(CC[C@H](NC(=O)C3CCCC3)c3ccccc3)C[C@H]2C1 | 151 mL/min/kg |

Test system: not listed separately
Test: AUC in rat at 10 mg/kg, po
Format: ADME, organism-based
Parameters: dose 10 mg/kg, route oral
Conditions: plasma
In short: as §1

| Compound | AUC |
| --- | --- |
| Cc1ncnc(C)c1C(=O)N1C[C@H]2CN(CC[C@H](NC(=O)C3CCCC3)c3ccccc3)C[C@H]2C1 | 309 ng·h/mL |
| Cc1cccc(C)c1C(=O)N1C[C@H]2CN(CC[C@H](NC(=O)C3CCCC3)c3ccccc3)C[C@H]2C1 | 31 ng·h/mL |
| Cc1ccnc(C)c1C(=O)N1C[C@H]2CN(CC[C@H](NC(=O)C3CCCC3)c3ccccc3)C[C@H]2C1 | 65 ng·h/mL |

Test system: not listed separately
Test: Oral bioavailability in rat at 10 mg/kg
Format: ADME, organism-based
Conditions: in vivo
In short: as §1

| Compound | bioavailability |
| --- | --- |
| Cc1ncnc(C)c1C(=O)N1C[C@H]2CN(CC[C@H](NC(=O)C3CCCC3)c3ccccc3)C[C@H]2C1 | 17% |
| Cc1cccc(C)c1C(=O)N1C[C@H]2CN(CC[C@H](NC(=O)C3CCCC3)c3ccccc3)C[C@H]2C1 | 2.7% |
| Cc1ccnc(C)c1C(=O)N1C[C@H]2CN(CC[C@H](NC(=O)C3CCCC3)c3ccccc3)C[C@H]2C1 | 6.4% |
